Assay outcomes from PubChem BioAssay.
SKKanGAS inh = blocks kanamycin growth of S. pyogenes SKKanGAS strain; inhibition, % at 7.5 µM; 1.3% of 300,000 active; BacTiter-Glo, 6 h;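 active = mean replicate score, as percent of positive control median, at least 50; inconclusive = mean below 50 but one replicate at or above 50; inactive = mean and every replicate below 50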;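 note: strain carries kanamycin resistance gene driven by streptokinase promoter and grows in 40 µg/ml kanamycin; loss of luminescence reflects streptokinase promoter inhibition or plain growth inhibition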
Mdm2-MdmX inh = disrupts the human Mdm2-MdmX interaction; O15151+Q00987; SaOS-2 split-luciferase Mdm2/MdmX complementation, luminescence; inhibition, % at 8 µM; 3% of 330,000 active;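 active = inhibition of at least 50% at 8 µM in the primary screen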
Target sequence (O15151 whole entry, looked up): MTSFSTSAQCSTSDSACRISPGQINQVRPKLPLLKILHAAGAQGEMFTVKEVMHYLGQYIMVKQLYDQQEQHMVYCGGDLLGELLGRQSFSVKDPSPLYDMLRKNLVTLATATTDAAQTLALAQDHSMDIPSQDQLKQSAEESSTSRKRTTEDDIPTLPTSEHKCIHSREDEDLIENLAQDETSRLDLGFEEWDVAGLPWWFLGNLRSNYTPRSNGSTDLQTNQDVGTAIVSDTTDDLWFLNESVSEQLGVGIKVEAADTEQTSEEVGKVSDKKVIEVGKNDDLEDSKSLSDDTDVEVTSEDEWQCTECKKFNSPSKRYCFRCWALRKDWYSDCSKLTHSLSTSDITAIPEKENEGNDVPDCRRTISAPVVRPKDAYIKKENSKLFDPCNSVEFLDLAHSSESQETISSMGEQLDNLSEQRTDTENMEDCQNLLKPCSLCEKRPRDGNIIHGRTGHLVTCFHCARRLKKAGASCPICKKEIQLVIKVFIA
Target sequence (Q00987 whole entry, looked up): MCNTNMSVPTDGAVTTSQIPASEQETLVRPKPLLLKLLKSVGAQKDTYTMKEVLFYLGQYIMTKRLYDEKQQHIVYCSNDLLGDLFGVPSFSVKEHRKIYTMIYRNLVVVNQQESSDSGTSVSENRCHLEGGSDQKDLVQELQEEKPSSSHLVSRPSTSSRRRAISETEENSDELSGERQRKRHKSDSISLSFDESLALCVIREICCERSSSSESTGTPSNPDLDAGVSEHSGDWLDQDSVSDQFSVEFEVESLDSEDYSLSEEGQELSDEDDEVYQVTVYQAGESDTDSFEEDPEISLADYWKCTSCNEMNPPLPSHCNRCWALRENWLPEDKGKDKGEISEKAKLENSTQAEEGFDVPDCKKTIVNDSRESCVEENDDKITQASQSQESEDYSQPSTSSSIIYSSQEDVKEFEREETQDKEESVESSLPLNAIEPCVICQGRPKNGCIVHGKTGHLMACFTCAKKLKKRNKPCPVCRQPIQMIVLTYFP
Calb FLC = affects C. albicans growth with fluconazole; C. albicans CaCi-2 (fluconazole-resistant clinical isolate) + fluconazole, Alamar Blue growth, 48 h; growth inhibition, % (test concentration not listed); 0.57% of 300,000 active; AID 1979;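 active = growth inhibition above about 58% in most replicates, limit read from the data, passing the limit was not always enough; inconclusive = exactly half the replicates above a set limit; inactive = most replicates below a set limit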;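 note: all wells also contain fluconazole at 8 µg/ml as a sub-toxic cotreatment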
CSC inhib = blocks cancer stem cells | cancer stem cell-like cells viability, luminescence | inhibition, % at 7.5 µM | 1.1% of 300,000 active; in the data active = inhibition above about 75%; inconclusive = no clear call, values can overlap the other calls; tested in HMLE shEcad cells
T cruzi inh = blocks replication of Trypanosoma cruzi; T. cruzi beta-gal in NIH3T3, luminescence, 90 h; inhibition, % (test concentration not listed); 1.4% of 300,000 active; AID 1885;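 active = mean inhibition across valid replicates above about 55%, limit read from the data; inconclusive = mean below that limit but half or more replicates reach it; inactive = mean below it, under half of replicates reach it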;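 note: signal also drops with host cell toxicity which is not excluded here; higher percent means less beta-gal luminescence so fewer parasites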
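System: Mouse NIH/3T3 fibroblasts infected with β-gal-expressing T. cruzi Tulahuen C4 | Quantity: NIH/3T3 cells, 5,000 per well | Reagent: 5000 reporter trypomastigotes per well | Dosing: Compound pinned at 50 nL/well, DMSO | Schedule: 3 h host attachment, then at least 90 h co-culture | Detection: GalScreen luminescence, 60 min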
Beta apoptosis = beta cell apoptosis inhibition | INS-1E cytokine-induced death, ATP luminescence, 48 h; percent of positive-control rescue, neutral wells zero | protection from apoptosis, % (concentration not given with the values) | 0.8% of 300,000 active;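 active = Every replicate reaches about 75%, or at least half do and their mean reaches it too, limit read from the data; inconclusive = At least half of replicates reach the limit but their mean does not; inactive = Under half of replicates reach the limit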;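 note: higher means more ATP so stronger rescue from cytokine killing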
Each line names hits and unclear results; the compound was inactive in the other large screens. This is a sample that favours compounds with a hit; in the whole collection about 5.7% have one here.

O=C1N=C(N2CCCCC2)S/C1=C\c1ccccc1F	none
O=C(NCCc1c[nH]c2ccccc12)c1cc([N+](=O)[O-])cc([N+](=O)[O-])c1	T cruzi inh 69
CCN1/C(=C\C(=S)Nc2ccccc2)Sc2ccccc21	none
COc1ccc(C2CC(C)(c3ccc(OC)cc3OC)Nc3ccccc3N2)c(OC)c1 (configuration not stated)	Calb FLC inconclusive, T cruzi inh 73
Brc1ccc(/C=N/Nc2ccccc2)cc1	CSC inhib 79
O=C(COc1ccc([N+](=O)[O-])cc1)Nc1ccc(C(=O)NCc2cccnc2)cc1	Beta apoptosis 101
Clc1ccc(C(c2ccccc2Cl)C(Cl)Cl)cc1 (configuration not stated)	CSC inhib 98 (no result: SKKanGAS inh, Calb FLC, T cruzi inh, Beta apoptosis)
CCCc1ccc(Oc2c(-c3ccc(O)c(C)c3O)n[nH]c2C)cc1	SKKanGAS inh 95, CSC inhib 100
COc1cccc(N2CCN(C(=O)c3cc(-c4ccccc4)nc4c3cnn4C(C)C)CC2)c1	none (no result: SKKanGAS inh, Calb FLC, T cruzi inh)
COc1ccc2c(c1OC)C(=O)O[C@@H]2[C@H]1c2c(cc3c(c2OC)OCO3)CCN1C	none
O=C(Nc1nc2ccccc2n1Cc1ccccc1)c1ccc(COc2ccccc2[N+](=O)[O-])o1	T cruzi inh 68 (no result: CSC inhib)
CCCN1CCC2(CC1)C(C#N)=C(N)Oc1c2sc2nc(C)cc(C)c12	none
Cc1nnc(NC(=O)CCS(=O)(=O)c2ccccc2)s1	none
COc1cccc(C2/C(=C(/O)c3ccc(C)cc3)C(=O)C(=O)N2Cc2ccco2)c1 (configuration not stated)	Calb FLC 94
O=C(Cc1csc(NC(=O)Nc2cccc(Cl)c2)n1)NCc1cccnc1	SKKanGAS inh 89 (no result: CSC inhib)
O=C(CN1C(=O)S/C(=C\C=C\c2ccccc2)C1=O)Nc1ccccc1C(=O)O	SKKanGAS inh 70
O=C(Nc1nnc(-c2ccc(F)cc2)o1)c1cccc([N+](=O)[O-])c1	SKKanGAS inh 84, Calb FLC 91
CN1CCN(CCCOc2ccc(-c3ccccc3)cc2)CC1	T cruzi inh 56.0
CCOC(=O)[C@H]1[C@H]2COc3ccc(OC)cc3[C@@H]2N2C(=O)c3cc(OC)ccc3NC(=O)[C@@]12C	none (no result: SKKanGAS inh, Calb FLC, T cruzi inh)
COCCCN=C1NN=C(c2cc(C)n(-c3ccccc3F)c2C)CS1	none
COc1ccc(C(=O)N2CCN(c3ccc([N+](=O)[O-])c(NCCc4ccc(OC)c(OC)c4)c3)CC2)cc1	Beta apoptosis 106
C[C@@H]1CN([C@@H](C)CO)C(=O)c2cc(NC(=O)Nc3ccccc3)ccc2O[C@H]1CN(C)C(=O)Nc1cccc2ccccc12	none (no result: SKKanGAS inh, Calb FLC, T cruzi inh)
CCN(CC)C(=O)COc1ccc(-c2nnc(N3CCCCC3)c3ccccc23)cc1	none (no result: CSC inhib)
COc1ccc(CNC(=O)c2cccnc2)cc1	none
Cc1ccc(C(=O)NNC(=O)C2CCN(c3ncccn3)CC2)cc1	none
CO/N=C/c1ccc(N2CCCC2)c([N+](=O)[O-])c1	none
COc1ccc2c(c1)c(C(=O)N/N=C/c1cccc(Br)c1)c(C)n2C	T cruzi inh 54.5
Cc1ccc2ncnc(Nc3cccc(C(=O)O)c3)c2c1	none
COc1ccc(C(CNC(=O)COc2ccccc2)N2CCCCC2)cc1 (configuration not stated)	none (no result: SKKanGAS inh, Calb FLC, CSC inhib, T cruzi inh, Beta apoptosis)
COc1ccc(-c2c(C#N)c(N)nc3sc(C(=O)c4ccccc4)c(N)c23)cc1	SKKanGAS inh 53 (no result: Mdm2-MdmX inh)
CC(=O)N1N=C(c2ccc(Cl)cc2)CC1c1ccco1 (configuration not stated)	none
CCCC1CC(C(=O)NC(C(C)Cl)C2OC(SC)C(O)C(O)C2O)N(C)C1 (configuration not stated)	SKKanGAS inh 106 (no result: Calb FLC)
Cc1ccc(NNC(=O)c2ccno2)cc1Cl	CSC inhib 97, Beta apoptosis 99
O=C(/C=C/c1ccc2c(c1)OCO2)NCCSCc1cccc(Cl)c1	CSC inhib 102
CCCCNC(=S)NCc1ccc2[nH]c3c(c2c1)CCCC3	none
COc1ccc(-c2cc(C#N)nc(N3CCNCC3)n2)cc1	T cruzi inh 57.5
Cc1cc(OCCCCn2ccnc2)cc(C)c1Cl	T cruzi inh 69
Cc1ccc(NC(=S)N/N=C/c2ccc([N+](=O)[O-])s2)cc1	T cruzi inh 63.3, Beta apoptosis inconclusive
Cc1cc(=O)oc2cc(OCC(=O)OCC(=O)N(C)C3CCS(=O)(=O)C3)ccc12 (configuration not stated)	none
COc1ccc(C(=S)N2CCN(S(=O)(=O)c3ccccc3)CC2)cc1	none
O=C(Nc1nc2ccccc2n1CCN1CCOCC1)c1ccc(Cn2cc([N+](=O)[O-])cn2)o1	none
CCN(CC)c1ccc(/C=C/C(=O)c2cccnc2)cc1	Calb FLC 93
COc1ccccc1OCCNC(=O)c1cccc(S(=O)(=O)N2CC(C)OC(C)C2)c1 (configuration not stated)	none
Cc1[nH]n(-c2ccccc2)c(=O)c1/C=C1\C=NN=C1c1ccccc1	none
O=C1C(=O)c2ccccc2C(O)=C1CCCCl	none (no result: CSC inhib, Beta apoptosis)
COc1ccc(NC(=O)CN(C)C(=O)c2cc(C)on2)cc1	none (no result: Calb FLC)
CC(C)CNC(=O)c1c(N)n(/N=C/c2ccccn2)c2nc3ccccc3nc12	none
O=C(CCC1CCCC1)Nc1ccc(C(=O)NCc2cccnc2)cc1	CSC inhib inconclusive, Beta apoptosis 100.1
CN(C)CC(CCC(CN(C)C)C(=O)c1ccccc1)C(=O)c1ccccc1 (configuration not stated)	Calb FLC inconclusive, T cruzi inh 70.8 (no result: Mdm2-MdmX inh, CSC inhib, Beta apoptosis)
CCN1CCc2c(sc(NC(=O)c3ccc4ccccc4c3)c2C(N)=O)C1	T cruzi inh 62 (no result: Calb FLC)
CC1(C)OC(C(O)(c2ccccc2)c2ccccc2)[C@@H](C(O)(c2ccccc2)c2ccccc2)O1 (some centres not stated)	SKKanGAS inh 51.4, CSC inhib 108.0 (no result: Mdm2-MdmX inh)
Cc1cc(NC(=O)CCCn2cnc([N+](=O)[O-])n2)no1	T cruzi inh 58
O=C(Cc1ccc([N+](=O)[O-])cc1)Nc1cccnc1	Beta apoptosis 81
COc1ccc(OCc2nc(N)nc(Nc3ccccc3OC)n2)cc1	Calb FLC inconclusive
CCn1c2c(c(=N)c3c1CCC3)CCC2	none
CCOc1cc(-c2sc(Nc3cc(C)ccc3OC)n[n+]2-c2ccccc2)ccc1OC	Beta apoptosis 94 (no result: SKKanGAS inh, Calb FLC, T cruzi inh)
